These results are taken from ChEMBL document CHEMBL1127679, “6H-pyrazolo[4,5,1-de]acridin-6-ones as a novel class of antitumor agents. Synthesis and biological activity” (J Med Chem, 1994).

For experiment [1], the species on record is Mus musculus. The experiment is described as follows: %T/C value measured in antitumor activity using murine P388 leukemia cells. The format is functional. The essentials:
(§1)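 Mice inoculated ip with P388 leukemia cells or the adriamycin-resistant subline P388/ADM. Drug activity expressed as T/C (%), i.e. mean survival days of the treated group over those of the control group, followed for 60 days. T/C >130% taken as significant. Optimal dose reported in mg/kg per injection.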

The species named for experiment [2] is Mus musculus. The experiment in a line: %T/C value measured in antitumor activity using murine P388/ADM cells. In kind it is functional. The method, boiled down: as §1
Experiment [3] deals with Mus musculus. The experiment is described as follows: Compound evaluated for optimal dose (mg/kg) per injection against murine P388 leukemia cells. The format is functional. The method, boiled down: as §1
The species named for experiment [4] is Mus musculus. The experiment is described as follows: Compound evaluated for optimal dose per injection against adriamycin resistant murine cell line (P388/ADM cells). The format is functional. The essentials:
as §1

Experiment [5] has as its target Nucleic Acid. The experiment is described as follows: Relative affinity for DNA binding. In kind it is nucleic-acid assay.
The species named for experiment [6] is Mus musculus. The experiment in a line: %T/C value measured in antitumor activity using murine sarcoma 180 tumor cells. The format is functional. The essentials: (§2)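 Sarcoma 180 cells inoculated sc in mice. Drugs tested for antitumor activity, with the optimal dose given in mg/kg per injection. Activity expressed as treated versus control (T/C) value, and T/C <50% taken as effective.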

The species entered for experiment [7] is Mus musculus. The experiment is described as follows: Compound evaluated for optimal dose per injection against murine P388 leukemia cells. The format is functional. The method, boiled down: as §1
The species named for experiment [8] is Mus musculus. The experiment is described as follows: Compound evaluated for optimal dose per injection against murine sarcoma 180 cells. The format is functional. The method, boiled down: as §2
The species named for experiment [9] is Mus musculus. The experiment in a line: %T/C value measured in antitumor activity using murine sarcoma 180 cells. The format is functional. The essentials:
as §2

The species named for experiment [10] is Mus musculus. The experiment is described as follows: %T/C value measured in antitumor activity using murine P388/ADM cells. In kind it is functional. The method, boiled down:
as §1

Regarding `O=c1c2c(O)cccc2n2nc(CNCCO)c3ccc(NCCCO)c1c32`, the T/C was found to be 152% in experiment [1] and 123% in experiment [2]. Further, the Optimal dose is 13 mg/kg in experiment [3] and 50 mg/kg in experiment [4]. For the same compound, the IC50 in experiment [5] is 1050 nM.

For `NCCNCc1nn2c3cccc(O)c3c(=O)c3c(NCCN)ccc1c32`, the T/C in [6] is recorded as 12%; in experiment [1], >254%; in [2], 138%. For the same compound, the Optimal dose in experiment [4] came out at 13 mg/kg; in [7], 13 mg/kg; in experiment [8], 25 mg/kg. This compound had an IC50 in experiment [5] of 170 nM.

As to `CN(C)CCNc1ccc2c(CNCCO)nn3c4cccc(O)c4c(=O)c1c23`, the T/C was 9% in [6], >261% in experiment [1] and 144% in [2]. Moreover, the Optimal dose turned out to be 3.1 mg/kg in [4], 6.3 mg/kg in [7] and 3.1 mg/kg in [8]. This compound also gave an IC50 in experiment [5] of 180 nM.

With `COc1cccc2c1C(=O)c1c(O)c3c(c(O)c1C2=O)C[C@@](O)(C(=O)CO)C[C@@H]3O[C@H]1C[C@H](N)[C@H](O)[C@H](C)O1` [DOXORUBICIN], the T/C is reported as 31% in experiment [9], >254% in [1] and 116% in experiment [10]. Further, the Optimal dose in experiment [3], in experiment [4] and in experiment [8] was 7.5 mg/kg throughout.

Turning to `NCCNc1ccc2c(CNCCO)nn3c4cccc(O)c4c(=O)c1c23`, the T/C in [9] is 6%; in experiment [1], >222%; in [2] it was 152%. In addition, the Optimal dose in [4] was determined as 1.6 mg/kg; in experiment [7], 1.6 mg/kg; in [8], 6.3 mg/kg. This compound came in with an IC50 in experiment [5] of 140 nM.

On to `NCCCNc1ccc2c(CNCCO)nn3c4cccc(O)c4c(=O)c1c23`, for which the T/C in experiment [6] was 21%; in experiment [1], >230%; in [2], 156%. The Optimal dose is 6.3 mg/kg in [4], 13 mg/kg in [7] and 6 mg/kg in experiment [8]. In experiment [5], the IC50 is 130 nM.

Consider `CN(C)CCNc1ccc2c(CN(CCO)CCO)nn3c4cccc(O)c4c(=O)c1c23`, for which the T/C is 42% in [6], >286% in [1] and 134% in [10]. The results for the Optimal dose in experiment [3], in experiment [4] and in experiment [8] were 25 mg/kg, 25 mg/kg and 13 mg/kg, respectively. In addition, the concentration for half-maximal inhibition (IC50) in experiment [5] amounted to 420 nM.

As for `NCCNCc1nn2c3ccccc3c(=O)c3c(NCCN)ccc1c32`, the T/C in [1] came out at 150%. Further, the Optimal dose in experiment [7] is 38 mg/kg. For the same compound, the IC50 in experiment [5] was 130 nM.

In the case of `COc1cccc2c1c(=O)c1c(NCCN(C)C)ccc3c(CNCCN(C)C)nn2c31`, the IC50 in experiment [5] amounted to 160 nM. This lies in the sub-micromolar range.

In experiment [5], `CN(C)CCNCc1nn2c3ccccc3c(=O)c3c(NCCN(C)C)ccc1c32` yielded an IC50 of 260 nM.

Consider `NCCNc1ccc2c(CNCCCCO)nn3c4cccc(O)c4c(=O)c1c23`, for which the T/C in experiment [1] is 146%; in experiment [2] it was 126%. The Optimal dose was 3.1 mg/kg in experiment [3] and 6.3 mg/kg in experiment [4]. The same compound gave an IC50 in experiment [5] of 170 nM.

As for `CCNCc1nn2c3cccc(O)c3c(=O)c3c(NCCN(C)C)ccc1c32`, the T/C was 196% in experiment [1] and 126% in experiment [2]. In addition, the Optimal dose in experiment [4] and in experiment [7] was 3.1 mg/kg each time. The same compound gave an IC50 in [5] of 110 nM.

As for `COc1cccc2c1c(=O)c1c(NCCN)ccc3c(CNCCN)nn2c31`, the T/C in [1] is listed as 139%. The Optimal dose in experiment [3] was determined as 25 mg/kg. The IC50 in [5] amounted to 180 nM.

`CN(C)CCNCc1nn2c3cccc(O)c3c(=O)c3c(NCCN(C)C)ccc1c32` gave an IC50 in experiment [5] of 160 nM.

In the case of `O=c1c2c(O)cccc2n2nc(CNCCO)c3ccc(NCCNCCO)c1c32`, the T/C in experiment [6] is listed as 5%; in experiment [1] it was >208%; in [2], 145%. The figures for the Optimal dose in experiment [3], in [4] and in [8] were 3.1 mg/kg, 6.3 mg/kg and 12 mg/kg, respectively. This compound also registered an IC50 in experiment [5] of 140 nM.

Consider `NCCCNc1ccc2c(CN3CCOCC3)nn3c4cccc(O)c4c(=O)c1c23`, for which the values for the T/C in experiment [9], in [1] and in experiment [10] were 33%, >278% and 115%, respectively. Also, the Optimal dose in experiment [3], in [4] and in experiment [8] was 13 mg/kg in each case. In experiment [5], the IC50 turned out to be 890 nM.

Take `NCCCCNc1ccc2c(CNCCO)nn3c4cccc(O)c4c(=O)c1c23`: the T/C in [1] is given as 161%; in experiment [2], 112%. The Optimal dose in [4] amounted to 50 mg/kg; in experiment [7], 25 mg/kg. In experiment [5], this compound came in with an IC50 of 190 nM.

In the case of `NCCNc1ccc2c(CNCCCO)nn3c4cccc(O)c4c(=O)c1c23`, the T/C in [1] is given as >181%; in experiment [2], 146%. Also, the Optimal dose in experiment [3] and in [4] was 3.1 mg/kg throughout. This compound yielded an IC50 in experiment [5] of 140 nM.

The T/C is the result in the treated group divided by that in the control group, in per cent. The term IC50 denotes the concentration at which inhibition is half-maximal.
